Source: ChEMBL document CHEMBL1153731, “Methicillin-resistant Staphylococcus aureus (MRSA)-active metabolites from Platanus occidentalis (American Sycamore)” (J Nat Prod, 2009)
Values after ≈ are worked out from the molar mass of the structure shown. Active and inactive are the calls of the source. No cut-off for these calls is given here.

Experiments:
Staphylococcus aureus [1] = test: Antibacterial activity against methicillin-resistant Staphylococcus aureus by NCCLS method; type: functional, organism-based
How it was run: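 MRSA tested in vitro by CLSI (formerly NCCLS) broth microdilution. Samples were diluted in 0.9% saline and run in duplicate in 96-well microplates. Cell suspension was added to reach the target inoculum, with media and solvent controls included. IC50 was taken from percent growth plotted against concentration. MIC was the lowest concentration with no detectable growth; MBC was the lowest concentration that killed the organism.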

Staphylococcus aureus [2] = test: Antibacterial activity against Staphylococcus aureus by NCCLS method; type: functional, organism-based
How it was run: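 Microdilution per CLSI (formerly NCCLS). Samples run in duplicate, diluted in 0.9% saline in 96-well plates, then microbial suspensions added to reach the target inocula. Media and solvent controls in every assay. IC50 read from a plot of percent growth against concentration. MIC taken as the lowest concentration with no detectable growth; MBC as the lowest concentration that kills the organism.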

Escherichia coli = test: Antibacterial activity against Escherichia coli at 100 ug/ml by NCCLS method; type: functional, organism-based
Pseudomonas aeruginosa = test: Antibacterial activity against Pseudomonas aeruginosa at 100 ug/ml by NCCLS method; type: functional, organism-based
[3] = system: Mycobacterium intracellulare; test: Antibacterial activity against Mycobacterium intracellular at 100 ug/ml by NCCLS method; type: functional, organism-based
Candida albicans = test: Antifungal activity against Candida albicans at 100 ug/ml by NCCLS method; type: functional, organism-based
Cryptococcus neoformans = test: Antifungal activity against Cryptococcus neoformans at 100 ug/ml by NCCLS method; type: functional, organism-based
Aspergillus fumigatus = test: Antifungal activity against Aspergillus fumigatus at 100 ug/ml by NCCLS method; type: functional, organism-based
Vero = test: Cytotoxicity against african green monkey Vero cells up to 100 ug/ml; type: cell-based; settings: chlorocebus sabaeus
Staphylococcus aureus [4] = test: Antibacterial activity against methicillin-resistant Staphylococcus aureus at 100 ug/ml by NCCLS method; type: functional, organism-based
Staphylococcus aureus [5] = test: Antibacterial activity against Staphylococcus aureus infected in CD1 mouse thigh muscle assessed as reduction in colony forming unit at 3.0 mg/kg, ip administered 2 hrs after infection measured after 48 hrs; type: functional, Muscle tissue; settings: route intraperitoneal
How it was run: (§1)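 Neutropenic thigh infection in CD-1 mice. Neutropenia induced by cyclophosphamide 100 mg/kg ip on days -4 and -1. Each rear thigh inoculated im with MRSA, 1.5 × 10⁶ cfu in 50 μL. n = 2 mice per group, each thigh a data point. Compound given ip starting 2 h post-inoculation; saline and vancomycin controls. Sacrifice at 48 h; thighs weighed, homogenized in 5.0 mL saline, plated for cfu/g tissue.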

Staphylococcus aureus [6] = test: Antibacterial activity against Staphylococcus aureus infected in CD1 mouse thigh muscle assessed as reduction in colony formation unit at 3.0 mg/kg, ip administered 2 hrs after infection measured after 48 hrs relative to control; type: functional, Muscle tissue; design: scale not given: the % may be the effect or the level left; settings: route intraperitoneal; how it was run: as §1
Staphylococcus aureus [7] = test: Antibacterial activity against Staphylococcus aureus infected in CD1 mouse thigh muscle assessed as reduction in colony forming unit at 15 mg/kg, ip administered 2 hrs after infection measured after 48 hrs; type: functional, Muscle tissue; settings: route intraperitoneal; how it was run: as §1
Staphylococcus aureus [8] = test: Antibacterial activity against Staphylococcus aureus infected in CD1 mouse thigh muscle assessed as reduction in colony forming unit at 15 mg/kg, ip administered 2 hrs after infection measured after 48 hrs relative to control; type: functional, Muscle tissue; design: scale not given: the % may be the effect or the level left; settings: route intraperitoneal; how it was run: as §1
Mus musculus = test: Toxicity in CD1 mouse up to 20 mg/kg, ip after 2 days; type: organism-based; design: dose 20 mg/kg, route intraperitoneal; settings: in vivo, 48 h
How it was run: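 Preliminary tolerance study: CD-1 mice dosed ip daily for 2 days at up to 20 mg/kg and watched for untoward effects.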

With C[C@@H]1O[C@@H](Oc2c(-c3ccc(O)cc3)oc3cc(O)cc(O)c3c2=O)[C@H](OC(=O)/C=C/c2ccc(O)cc2)[C@H](OC(=O)/C=C\c2ccc(O)cc2)[C@H]1O the IC50 (Staphylococcus aureus [1]) was 0.8 µg/mL (≈ 1.1 µM), the MIC (Staphylococcus aureus [1]) was 1.7 µg/mL (≈ 2.35 µM) and the IC50 (Staphylococcus aureus [2]) was 1.6 µg/mL (≈ 2.21 µM). For the same compound, the MIC (Staphylococcus aureus [2]) was 5.8 µg/mL (≈ 8 µM), the Activity (Escherichia coli) was “inactive” and the Activity (Pseudomonas aeruginosa) was “inactive”. For the same compound, the Activity [3] was “inactive”, the Activity (Candida albicans) was “inactive” and the Activity (Cryptococcus neoformans) was “inactive”. The Activity (Aspergillus fumigatus) was “inactive” and the Activity (Vero) was “Non-toxic”.
With COc1cccc(OC)c1C(=O)N[C@@H]1C(=O)N2[C@@H]1SC(C)(C)[C@@H]2C(=O)O [METHICILLIN] the IC50 (Staphylococcus aureus [2]) was 0.4 µg/mL (≈ 1.05 µM), the MIC (Staphylococcus aureus [2]) was 2.5 µg/mL (≈ 6.57 µM) and the IC50 (Staphylococcus aureus [4]) was “Not Active”. The MIC (Staphylococcus aureus [4]) was “inactive”.
C[C@@H]1O[C@@H](Oc2c(-c3ccc(O)cc3)oc3cc(O)cc(O)c3c2=O)[C@H](OC(=O)/C=C/c2ccc(O)cc2)[C@H](OC(=O)/C=C/c2ccc(O)cc2)[C@H]1O was tested, and the IC50 (Staphylococcus aureus [1]) was 2 µg/mL (≈ 2.76 µM), the MIC (Staphylococcus aureus [1]) was 10 µg/mL (≈ 13.8 µM) and the IC50 (Staphylococcus aureus [2]) was 3.7 µg/mL (≈ 5.11 µM). The MIC (Staphylococcus aureus [2]) was 13.3 µg/mL (≈ 18.4 µM), the Activity (Escherichia coli) was “inactive” and the Activity (Pseudomonas aeruginosa) was “inactive”. For the same compound, the Activity [3] was “inactive”, the Activity (Candida albicans) was “inactive” and the Activity (Cryptococcus neoformans) was “inactive”. For the same compound, the Activity (Aspergillus fumigatus) was “inactive”, the Activity (Vero) was “Non-toxic” and the Activity (Staphylococcus aureus [5]) was 2.6 ×10⁷ /g. It also gave an Activity (Staphylococcus aureus [6]) of 67%, an Activity (Staphylococcus aureus [7]) of 1.8 ×10⁷ /g and an Activity (Staphylococcus aureus [8]) of 78%. For the same compound, the Activity (Mus musculus) was “Non-toxic”.
With CCN1CCN(C(=O)N[C@@H](C(=O)N[C@@H]2C(=O)N3[C@@H]2SC(C)(C)[C@@H]3C(=O)O)c2ccccc2)C(=O)C1=O [PIPERACILLIN] the IC50 (Staphylococcus aureus [4]) was “Not Active” and the MIC (Staphylococcus aureus [4]) was “inactive”.
Compound C[C@@H]1O[C@@H](Oc2c(-c3ccc(O)cc3)oc3cc(O)cc(O)c3c2=O)[C@H](OC(=O)/C=C\c2ccc(O)cc2)[C@H](OC(=O)/C=C/c2ccc(O)cc2)[C@H]1O has an IC50 (Staphylococcus aureus [1]) of 0.7 µg/mL (≈ 0.966 µM), an MIC (Staphylococcus aureus [1]) of 1.3 µg/mL (≈ 1.79 µM) and an IC50 (Staphylococcus aureus [2]) of 1.4 µg/mL (≈ 1.93 µM). The MIC (Staphylococcus aureus [2]) was 3.8 µg/mL (≈ 5.24 µM), the Activity (Escherichia coli) was “inactive” and the Activity (Pseudomonas aeruginosa) was “inactive”. For the same compound, the Activity [3] was “inactive”, the Activity (Candida albicans) was “inactive” and the Activity (Cryptococcus neoformans) was “inactive”. The Activity (Aspergillus fumigatus) was “inactive” and the Activity (Vero) was “Non-toxic”.
Cc1onc(-c2ccccc2Cl)c1C(=O)N[C@@H]1C(=O)N2[C@@H]1SC(C)(C)[C@@H]2C(=O)O [CLOXACILLIN] gave an IC50 (Staphylococcus aureus [1]) of 8.9 µg/mL (≈ 20.4 µM).
In the case of O=C(O)c1cn(C2CC2)c2cc(N3CCNCC3)c(F)cc2c1=O [CIPROFLOXACIN], the MIC (Staphylococcus aureus [1]) is reported as 0.3 µg/mL (≈ 0.905 µM) and the MIC (Staphylococcus aureus [2]) is reported as 0.4 µg/mL (≈ 1.21 µM).
